Results from ChEMBL document CHEMBL1135063, “Cytotoxic and antibacterial activity of 2-oxopurine derivatives” (Bioorg Med Chem Lett, 2002).
Converted amounts (≈) assume the structure as drawn.

What was measured:
[1] = test system: K562; test: Cytotoxicity against chronic myelogenous leukemia cell line K-562 was determined by measuring [3H]thymidine incorporation after 48 h; assay type: functional, cell-based; conditions: Homo sapiens
Procedure, shortened: (§1)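 K-562 cells in RPMI 1640 with 10% FCS, 2 mM L-glutamine and kanamycin, humidified 5% CO2. Log-phase cells seeded at 2 × 10^4 cells/mL and exposed to compound (DMSO, 0.05% final) over a 10 to 0.078 range for 48 h. Cells were then pulsed 2 h with [3H]-thymidine, filter-harvested and cell-associated radioactivity counted. Percent inhibition or IC50 is reported with SD.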

[2] = test system: K562; test: Cytotoxicity against chronic myelogenous leukemia cell line K-562 was determined by measuring [3H]thymidine incorporation at a concentration 10 ug/mL after 48 h; assay type: functional; conditions: Homo sapiens; procedure, shortened: as §1
[3] = test system: Lacticaseibacillus casei; test: Tested for antibacterial activity against Lactobacillus casei; assay type: functional
[4] = test system: Mycobacterium tuberculosis; test: Tested for percent inhibition against Mycobacterium tuberculosis at concentration of 12.5 ug/mL; assay type: functional
Procedure, shortened: (§2)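 M. tuberculosis H37Rv (ATCC 27294) grown in BACTEC 12B medium; inhibition read out by Microplate Alamar Blue assay.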

[5] = test system: K562; test: Cytotoxicity against chronic myelogenous leukemia cell line K-562 was determined by measuring [3H]thymidine incorporation at a concentration of 10 ug/mL after 5 h; assay type: functional; conditions: Homo sapiens
Procedure, shortened: (§3)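 K-562 cells in RPMI 1640 with 10% FCS, 2 mM L-glutamine and kanamycin, 5% CO2. Log-phase cells seeded at 4 × 10^4 cells/mL and exposed to compound (DMSO, 0.05% final) over a 10 to 0.078 range for 5 h. Cells were then pulsed 2 h with [3H]-thymidine, harvested onto fiberglass filters and counted. IC50 is the concentration inhibiting incorporation by 50%. Values are given with SD.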

[6] = test system: K562; test: Cytotoxicity against chronic myelogenous leukemia cell line K-562 was determined by measuring [3H]thymidine incorporation at a concentration of 1.25 ug/mL after 48 h; assay type: functional; conditions: Homo sapiens; procedure, shortened: as §1
[7] = test system: K562; test: Concentration that reduces [3H]thymidine incorporation by 50% in chronic myelogenous leukemia cell line K-562 after 5 h; assay type: functional, cell-based; conditions: Homo sapiens; procedure, shortened: as §3
[8] = test system: K562; test: Cytotoxicity against chronic myelogenous leukemia cell line K-562 was determined by measuring [3H]thymidine incorporation at a concentration of 1 ug/mL after 5 h; assay type: functional; conditions: Homo sapiens; procedure, shortened: as §3
[9] = test system: K562; test: Cytotoxicity against chronic myelogenous leukemia cell line K-562 was determined by measuring [3H]thymidine incorporation at a concentration 1 ug/mL after 48 h; assay type: functional; conditions: Homo sapiens; procedure, shortened: as §1
[10] = test system: Vero; test: Tested for inhibition against Vero cells at 12.5 ug/mL; assay type: functional, cell-based; conditions: Chlorocebus sabaeus
[11] = test system: K562; test: Cytotoxicity against chronic myelogenous leukemia cell line K-562 was determined by measuring [3H]thymidine incorporation at a concentration of 1.00 ug/mL after 5 h; assay type: functional; conditions: Homo sapiens; procedure, shortened: as §3
[12] = test system: Mycobacterium avium; test: Tested for percent inhibition against Mycobacterium avium at 12.5 ug/mL; assay type: functional
[13] = test system: Mycobacterium tuberculosis; test: Tested for percent inhibition against Mycobacterium tuberculosis at 12.5 ug/mL; assay type: functional; procedure, shortened: as §2
[14] = test system: Mycobacterium tuberculosis; test: Tested for antibacterial activity against Mycobacterium tuberculosis; assay type: functional; procedure, shortened: as §2
[15] = test system: K562; test: Cytotoxicity against chronic myelogenous leukemia cell line K-562 was determined by measuring [3H]thymidine incorporation at a concentration of 1.00 ug/mL after 48 h; assay type: functional; conditions: Homo sapiens; procedure, shortened: as §1
[16] = test system: K562; test: Cytotoxicity against chronic myelogenous leukemia cell line K-562 was determined by measuring [3H]-thymidine incorporation at a concentration of 1.25 ug/mL after 5 h; assay type: functional; conditions: Homo sapiens; procedure, shortened: as §3
[17] = test system: Mycobacterium tuberculosis; test: Tested for percent inhibition against Mycobacterium tuberculosis at 12.5 ug/mL concentration; assay type: functional; procedure, shortened: as §2
[18] = test system: Mycobacterium tuberculosis; test: Antibacterial activity was evaluated against Mycobacterium tuberculosis; assay type: functional; procedure, shortened: as §2
[19] = test system: K562; test: Cytotoxicity against chronic myelogenous leukemia cell line K-562 was determined by measuring [3H]thymidine incorporation at a concentration of 10 ug/mL after 48 h; assay type: functional; conditions: Homo sapiens; procedure, shortened: as §1
[20] = test system: K562; test: Cytotoxicity against chronic myelogenous leukemia cell line K-562 determined using [3H]thymidine incorporation at a concentration of 1.00 ug/mL after 48 h; assay type: functional; conditions: Homo sapiens; procedure, shortened: as §1
[21] = test system: K562; test: Cytotoxicity against chronic myelogenous leukemia cell line K-562 determined using [3H]thymidine incorporation at a concentration 10 ug/mL after 48 h; assay type: functional; conditions: Homo sapiens; procedure, shortened: as §1
[22] = test system: Mycobacterium tuberculosis; test: Tested for percent inhibition against Mycobacterium tuberculosis at a concentration of 12.5 ug/mL; assay type: functional; procedure, shortened: as §2
[23] = test system: Lacticaseibacillus casei; test: Tested for inhibitory effect on Gram-positive bacterium; Lactobacillus casei; assay type: functional
[24] = test system: K562; test: Cytotoxicity against chronic myelogenous leukemia cell line K-562 was determined by measuring [3H]thymidine incorporation after 5 h; assay type: functional, cell-based; conditions: Homo sapiens; procedure, shortened: as §3

SMILES | IC50 [1] [µg/mL] | inhibition at 10 µg/mL [2] [%] | inhibition at 10 µg/mL [5] [%] | inhibition at 1.25 µg/mL [6] [%] | IC50 [7] [µg/mL] | also measured
CC(C)C1c2ncn(Cc3ccccc3)c2NC(=O)N1Cc1ccccc1 (configuration not stated) | 10 (≈ 27.7 µM) | 51 | – | – | – | –
O=C1Nc2ncn(Cc3ccccc3)c2C(c2ccccc2)N1Cc1ccccc1 (configuration not stated) | > 10 | 48 | – | – | – | –
O=c1nc2c(ncn2Cc2ccccc2)c(C(F)(F)F)n1Cc1ccccc1 | > 10 | 11 | – | – | – | –
O=c1nc2c(ncn2Cc2ccccc2)c(-c2cccs2)n1Cc1ccccc1 | – | – | – | – | – | MIC [3]: > 10 µg/mL; inhibition at 12.5 µg/mL [4]: 0%
CC1c2ncn(Cc3ccccc3)c2NC(=O)N1Cc1ccccc1 (configuration not stated) | 1.4 (≈ 4.21 µM) | 98 | 76.4 | 33 | 2.5 (≈ 7.52 µM) | –
O=C1Nc2[nH]cnc2C(C#CC2CC2)(C(F)(F)F)N1 (configuration not stated) | > 1 | – | – | – | > 1 | inhibition at 1 µg/mL [8]: 0.3%; inhibition at 1 µg/mL [9]: 0.8%
O=c1nc2c(ncn2Cc2ccccc2)c(C#Cc2ccccc2)n1Cc1ccccc1 | 0.7 (≈ 1.68 µM) | 100 | – | – | 1 (≈ 2.4 µM) | IC50 [10]: < 0.2 µg/mL; inhibition at 1 µg/mL [11]: 48%; inhibition at 12.5 µg/mL [12]: 60%; inhibition at 12.5 µg/mL [13]: 95%; MIC [3]: > 10 µg/mL; MIC [14]: 12.5 µg/mL (≈ 30 µM); inhibition at 1 µg/mL [15]: 90%
O=C1Nc2c(ncn2Cc2ccccc2)C(C#CC2CC2)N1Cc1ccccc1 (configuration not stated) | 1.3 (≈ 3.4 µM) | 98 | 90 | 42 | 1.6 (≈ 4.18 µM) | inhibition at 1.25 µg/mL [16]: 35%
O=c1nc2c(ncn2Cc2ccccc2)c(-c2ccccc2)n1Cc1ccccc1 | – | 70 | – | – | – | MIC [3]: > 10 µg/mL; inhibition at 12.5 µg/mL [17]: 0%
Clc1nc(-c2cccs2)c2ncn(Cc3ccccc3)c2n1 | – | – | – | – | – | MIC [18]: 1.56 µg/mL (≈ 4.77 µM)
O=C1Nc2c(ncn2Cc2ccccc2)C(C#CC2CC2)(C(F)(F)F)N1Cc1ccccc1 (configuration not stated) | 0.2 (≈ 0.444 µM) | 100 | 94 | 99 | 0.4 (≈ 0.888 µM) | inhibition at 1.25 µg/mL [16]: 66%
O=c1nc2c(cn1Cc1ccccc1)ncn2Cc1ccccc1 | > 10 | – | 16 | 5.7 | > 10 | inhibition at 10 µg/mL [19]: 37%; inhibition at 1.25 µg/mL [16]: 4.4%
O=C1Nc2c(ncn2Cc2ccccc2)C(C#Cc2ccccc2)N1Cc1ccccc1 (configuration not stated) | 0.8 (≈ 1.91 µM) | – | – | – | 1.4 (≈ 3.35 µM) | inhibition at 1 µg/mL [20]: 59%; inhibition at 1 µg/mL [11]: 20%; inhibition at 10 µg/mL [21]: 100%
O=C1Nc2c(ncn2Cc2ccccc2)C(C(F)(F)F)N1Cc1ccccc1 (configuration not stated) | 2 (≈ 5.18 µM) | 97 | 51 | 26 | 10 (≈ 25.9 µM) | inhibition at 1.25 µg/mL [16]: 15.4%
O=c1nc2c(ncn2Cc2ccccc2)c(C#CC2CC2)n1Cc1ccccc1 | 0.2 (≈ 0.526 µM) | 97 | 98 | 100 | 0.4 (≈ 1.05 µM) | inhibition at 1.25 µg/mL [16]: 98%
CCC1(c2ccccc2)c2ncn(Cc3ccccc3)c2NC(=O)N1Cc1ccccc1 (configuration not stated) | – | 80 | – | – | – | –
CC(C)c1c2ncn(Cc3ccccc3)c2nc(=O)n1Cc1ccccc1 | > 10 | 18 | – | – | – | –
O=C1Nc2c(ncn2Cc2ccccc2)C(c2ccccc2)N1Cc1ccccc1 (configuration not stated) | 0.2 (≈ 0.507 µM) | 90 | 69 | 85 | 5.1 (≈ 12.9 µM) | inhibition at 1.25 µg/mL [16]: 9.1%
O=c1nc2c(ncn2Cc2ccccc2)c(-c2ccco2)n1Cc1ccccc1 | – | – | – | – | – | inhibition at 12.5 µg/mL [22]: 0%; MIC [3]: > 10 µg/mL
O=C1N(Cc2ccccc2)c2nc[nH]c2C(c2ccccc2)N1Cc1ccccc1 (configuration not stated) | > 10 | 32 | – | – | – | MIC [23]: 10 µg/mL (≈ 25.3 µM)
Sc1ncnc2nc[nH]c12 [MERCAPTOPURINE ANHYDROUS] | 0.4 (≈ 2.63 µM) | – | – | – | – | IC50 [24]: 8.5 µg/mL (≈ 55.9 µM)
